Assay results published in paper PMC5538437 (Genes & Development, 2017).
Where a chain is given by its changes, count along the chain named.

T1: 4EHP RE-LL–4E-BP1 complex (Homo sapiens, UniProt O60573, E149L/R103L)
T1 sequence (O60573 52-234 R103L/E149L): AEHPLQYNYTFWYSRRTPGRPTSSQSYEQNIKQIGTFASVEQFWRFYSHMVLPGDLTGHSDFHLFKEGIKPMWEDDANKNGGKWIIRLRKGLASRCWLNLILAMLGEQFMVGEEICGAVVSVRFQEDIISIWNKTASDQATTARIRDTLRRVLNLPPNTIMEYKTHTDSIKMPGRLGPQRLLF

T2: 4EHP–GYF2 (35–105) complex (Homo sapiens, UniProt O60573+Q6Y7W6)
T2 sequence (O60573 52-234): T1 sequence (O60573 52-234 R103L/E149L) with L52R, L98E
T2 sequence (Q6Y7W6 35-105 partner limits assumed): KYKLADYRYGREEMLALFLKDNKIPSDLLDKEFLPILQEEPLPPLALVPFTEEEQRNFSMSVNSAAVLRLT

T3: 4EHP–4E-BP1 complex (Homo sapiens, UniProt O60573)
T3 sequence (O60573 52-234): T1 sequence (O60573 52-234 R103L/E149L) with L52R, L98E

B1: GYF2 C+L+NC+A: GYF2 residues K35–T105, complete 4EHP-binding region (peptide)
chain: T2 sequence (Q6Y7W6 35-105 partner limits assumed)
modifications: left off: MBP, N-terminal, state not stated | GB1, C-terminal, kept
B2: GYF2: Hs GIGYF2 Q6Y7W6-1, full-length (1–1299) (protein)
chain: MAAETQTLNFGPEWLRALSSGGSITSPPLSPALPKYKLADYRYGREEMLALFLKDNKIPSDLLDKEFLPILQEEPLPPLALVPFTEEEQRNFSMSVNSAAVLRLTGRGGGGTVVGAPRGRSSSRGRGRGRGECGFYQRSFDEVEGVFGRGGGREMHRSQSWEERGDRRFEKPGRKDVGRPNFEEGGPTSVGRKHEFIRSESENWRIFREEQNGEDEDGGWRLAGSRRDGERWRPHSPDGPRSAGWREHMERRRRFEFDFRDRDDERGYRRVRSGSGSIDDDRDSLPEWCLEDAEEEMGTFDSSGAFLSLKKVQKEPIPEEQEMDFRPVDEGEECSDSEGSHNEEAKEPDKTNKKEGEKTDRVGVEASEETPQTSSSSARPGTPSDHQSQEASQFERKDEPKTEQTEKAEEETRMENSLPAKVPSRGDEMVADVQQPLSQIPSDTASPLLILPPPVPNPSPTLRPVETPVVGAPGMGSVSTEPDDEEGLKHLEQQAEKMVAYLQDSALDDERLASKLQEHRAKGVSIPLMHEAMQKWYYKDPQGEIQGPFNNQEMAEWFQAGYFTMSLLVKRACDESFQPLGDIMKMWGRVPFSPGPAPPPHMGELDQERLTRQQELTALYQMQHLQYQQFLIQQQYAQVLAQQQKAALSSQQQQQLALLLQQFQTLKMRISDQNIIPSVTRSVSVPDTGSIWELQPTASQPTVWEGGSVWDLPLDTTTPGPALEQLQQLEKAKAAKLEQERREAEMRAKREEEERKRQEELRRQQEEILRRQQEEERKRREEEELARRKQEEALRRQREQEIALRRQREEEERQQQEEALRRLEERRREEEERRKQEELLRKQEEEAAKWAREEEEAQRRLEENRLRMEEEAARLRHEEEERKRKELEVQRQKELMRQRQQQQEALRRLQQQQQQQQLAQMKLPSSSTWGQQSNTTACQSQATLSLAEIQKLEEERERQLREEQRRQQRELMKALQQQQQQQQQKLSGWGNVSKPSGTTKSLLEIQQEEARQMQKQQQQQQQHQQPNRARNNTHSNLHTSIGNSVWGSINTGPPNQWASDLVSSIWSNADTKNSNMGFWDDAVKEVGPRNSTNKNKNNASLSKSVGVSNRQNKKVEEEEKLLKLFQGVNKAQDGFTQWCEQMLHALNTANNLDVPTFVSFLKEVESPYEVHDYIRAYLGDTSEAKEFAKQFLERRAKQKANQQRQQQQLPQQQQQQPPQQPPQQPQQQDSVWGMNHSTLHSVFQTNQSNNQQSNFEAVQSGKKKKKQKMVRADPSLLGFSVNASSERLNMGEIETLDDY

What was measured:
[1] = test system: R-Luc-ARE-A90-MALAT1 reporter; assay type: cell-based, human; conditions: λN-HA-TTPΔNIM with GFP-GYF2 and/or λN-HA-4EHP, GYF1/2-null HEK293T cells
Summary of the method: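 Wild-type and GYF1/2-null HEK293T cells received 1 µg R-Luc-ARE-A90-MALAT1 reporter and 0.25 µg F-Luc-GFP control. Where indicated, they also received 50 ng λN-HA-TTPΔNIM, 0.2 µg GFP-MBP, 1 µg GFP-GYF2 (wild type or C*) and 0.5 µg λN-HA-4EHP. Dual luciferase was measured 2 d post-transfection. R-Luc/F-Luc was set to 100% without TTP for each cell line.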

[2] = test system: R-Luc-6xMS2-A95-MALAT1 reporter; experiment: Tethering assay, R-Luc-6xMS2-A95-MALAT1 reporter, HEK293T cells; assay type: cell-based, human; conditions: MS2-HA-GYF2, HEK293T cells
Summary of the method: (§1)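 HEK293T cells transfected with 0.25 µg F-Luc-GFP control plasmid, 0.5 µg R-Luc-6xMS2-A95-MALAT1 reporter (or R-Luc-A95-MALAT1, lacking MS2 sites), 0.25 µg GFP-MBP, and 0.3 µg MS2-HA or 1 µg MS2-HA-GYF2 (wild type or canonical mutant) plasmid. Dual luciferase read 2 d post-transfection. R-Luc normalized to F-Luc, set to 100% for MS2-HA. Mean ± SD of three independent experiments.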

[3] = biological target: T1, 4EHP RE-LL–4E-BP1 complex; experiment: Competition assay, preassembled 4EHP RE-LL–4E-BP1 complex; assay type: biochemical; conditions: after 60 min of incubation with equimolar GYF2 fragment
[4] = biological target: T2, 4EHP–GYF2 (35–105) complex; experiment: ITC, m7GpppG cap analog vs 4EHP–GYF2 complex; assay type: binding; conditions: 20 mM HEPES pH 7.5, 200 mM NaCl
4EHP–4E-BP1 complex = biological target: T3, 4EHP–4E-BP1 complex; experiment: Competition assay, preassembled 4EHP–4E-BP1 complex; assay type: biochemical; conditions: competition assay with equimolar GYF2 fragment
[5] = test system: R-Luc-A95-MALAT1 reporter; experiment: Tethering assay, reporter lacking the MS2-binding sites; assay type: cell-based, human; conditions: MS2-HA-GYF2, HEK293T cells
Summary of the method: as §1

[6] = test system: R-Luc-5BoxB-A95-MALAT1 reporter; assay type: cell-based, human; conditions: λN-HA-4EHP with GFP-MBP or GFP-GYF2, GYF1/2-null HEK293T cells
Summary of the method: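 GYF1/2-null and control HEK293T cells were seeded at 0.6 × 10^6 cells per well and lipofected. Each well received 0.25 µg F-Luc-GFP control, 0.5 µg R-Luc-5BoxB-A95-MALAT1 reporter, and 0.3 µg λN-HA or 0.7 µg λN-HA-4EHP. Cells also got 0.25 µg GFP-MBP, 1.8 µg GFP-GYF2 wild type or 1.2 µg C* mutant. Luciferases were read after 2 d. R-Luc/F-Luc was set to 100% for λN-HA. Mean ± SD, three independent experiments.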

Row | Molecule | TTP-mediated repression of the ARE reporter, GYF1/2-null cells [1] | repression of MS2 reporter expression [2] | 4E-BP1 displaced from 4EHP RE-LL [3] [%] | effect on 4EHP's affinity for the m7GpppG cap analog [4] | competitive advantage over 4E-BP1 for binding to 4EHP (4EHP–4E-BP1 complex) | effect on reporter lacking the MS2-binding sites [5] | repression of tethered reporter by 4EHP in GYF1/2-null cells [6]
1 | GYF2 C: GYF2 residues K35–K54, canonical 4EHP-binding region (KYKLADYRYGREEMLALFLK; UniProt Q6Y7W6 35-54, looked up, fragment) | No restoration was observed | still repressed the expression of the R-Luc-6xMS2-A95-MALAT1 reporter as efficiently as wild-type GYF2 |  |  |  |  | 
2 | B1 |  |  | 40 | did not increase the affinity of 4EHP for an m^7GpppG cap analog |  |  | 
3 | B2 |  | repressed mRNA reporter expression in tethering assays |  |  | the auxiliary sequences afford GYF2 a competitive advantage over 4E-BP1 for binding to 4EHP | did not repress a reporter lacking the MS2-binding sites | restored by transient expression of wild-type GFP-tagged GYF2
